{"source": "ChEMBL document CHEMBL1124672", "about": "“A minor modification of residue 1 in potent vasopressin antagonists dramatically reduces agonist activity” (J Med Chem, 1989)", "key": {"Canis familiaris [1]": {"tested_on": "Canis familiaris", "test": "Compound was tested for the maximum urine osmolality with a dose of 100 ug/kg compound in dog.", "format": "ADME, organism-based, Canis lupus familiaris", "conditions": "in vivo, 0.1 mg/kg", "procedure,_shortened": "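Adult female mongrel dogs, lightly restrained supine, food withheld 18 h, water-loaded (tap water 5% body weight by gavage). 3% dextrose infused intravenously until Uosm below 70 mOsm/kg H2O, then matched to urine output. After 20 min baseline, indomethacin 2 mg/kg load + 3 mg/kg per h for 20 min, then single i.v. bolus 100 µg/kg or vehicle. Uosm by freezing point depression, every 10 min for 3 h; maximum Uosm, mean ±SE.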"}, "[2]": {"test": "Compound was evaluated for inhibition of vasopressin-stimulated adenylate cyclase in human medullary preparation", "procedure,_shortened": "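Human renal medullary tissue; inhibition of vasopressin-stimulated adenylate cyclase, reported as inhibition constant Ki.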"}, "Rattus norvegicus": {"tested_on": "Rattus norvegicus", "test": "Effective dose of compound required to lower urine osmolality to 300 mOsm/kg H2O in rat", "format": "functional", "procedure,_shortened": "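Hydropenic rat model. ED300 (µg/kg) is the dose reducing urine osmolality from hydropenic levels to plasma osmolality level, 300 mOsm/kg H2O.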"}, "[3]": {"tested_on": "Vasopressin V2 receptor (Sus scrofa)", "test": "Binding affinity of compound towards Vasopressin receptor by binding [3H]LVP to pig renal medullary preparation", "conditions": "Renal medulla"}, "Canis familiaris [4]": {"tested_on": "Canis familiaris", "test": "Compound was tested for the maximum urine osmolality with a dose of 100 ug/kg compound in dog", "format": "ADME, organism-based, Canis lupus familiaris", "conditions": "in vivo, 0.1 mg/kg", "procedure,_shortened": "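Adult female mongrel dogs, fasted 18 h with water allowed, hydrated orally with tap water (5% body weight), bladder-catheterized. 3% dextrose iv to baseline water diuresis (Uosm <70 mOsm/kg H2O). Indomethacin 2 mg/kg load + 3 mg/kg per h. Single iv bolus of 100 µg/kg peptide or vehicle. Uosm by freezing point depression every 10 min for 3 h; maximum value, mean ±SE.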"}}, "note": "Numbered stars: 1 amine (or outer) side, 2 acyl side, 3 side chain; on linkers, the order of the positions; unused ones are H or OH. Bridge positions count the residues as written; N and C are the ends. Square brackets hold non-standard residues; d marks the D form. Peptide text beside a SMILES is read from it. X1 = O=C(CC1(S[*:2])CCCCC1)[*:1]", "data": [{"smiles": "CCOc1ccc(C[C@H]2NC(=O)CC3(CCCCC3)SSC[C@@H](C(=O)N3CCC[C@H]3C(=O)N[C@@H](CCCNC(=N)N)C(N)=O)NC(=O)[C@H](CC(N)=O)NC(=O)[C@H](C(C)C)NC(=O)[C@H](Cc3ccccc3)NC2=O)cc1", "note": "([dY](Et)FVNCPR-NH2; linker N-5 via X1)", "values": [{"measurement": "Max Uosm", "setting": "Canis familiaris [1]", "value": 1625, "unit": "mOsmol kg-1"}, {"measurement": "Ki", "setting": "[2]", "value": 3.6, "unit": "nM"}]}, {"smiles": "CCOc1ccc(C[C@@H]2NC(=O)CC3(CCC(C)CC3)SSC[C@H](C(=O)N[C@@H](CCCN=C(N)N)C(=O)N[C@@H](CCCN=C(N)N)C(N)=O)NC(=O)[C@H](CC(N)=O)NC(=O)[C@H](C(C)C)NC(=O)[C@H](Cc3ccccc3)NC2=O)cc1", "note": "(stereo partly specified)", "values": [{"measurement": "Max Uosm", "setting": "Canis familiaris [1]", "value": 103, "unit": "mOsmol kg-1"}, {"measurement": "Ki", "setting": "[2]", "value": 3.9, "unit": "nM"}, {"measurement": "ED300", "setting": "Rattus norvegicus", "value": 0.046, "unit": "mg/kg"}, {"measurement": "K Bind", "setting": "[3]", "value": 4.2, "unit": "nM"}]}, {"smiles": "CCOc1ccc(C[C@@H]2NC(=O)CC3(CCCCC3)SSC[C@H](C(=O)N[C@@H](CCCN=C(N)N)C(=O)N[C@@H](CCCN=C(N)N)C(N)=O)NC(=O)[C@@H](CC(N)=O)NC(=O)[C@H](C(C)C)NC(=O)[C@@H](Cc3ccccc3)NC2=O)cc1", "values": [{"measurement": "Max Uosm", "setting": "Canis familiaris [1]", "value": 469, "unit": "mOsmol kg-1"}, {"measurement": "Ki", "setting": "[2]", "value": 4.5, "unit": "nM"}, {"measurement": "ED300", "setting": "Rattus norvegicus", "value": 0.0135, "unit": "mg/kg"}, {"measurement": "K Bind", "setting": "[3]", "value": 4.5, "unit": "nM"}]}, {"smiles": "CCOc1ccc(C[C@H]2NC(=O)CC3(CCC(C)CC3)SSC[C@@H](C(=O)N3CCC[C@H]3C(=O)N[C@@H](CCCN=C(N)N)C(=O)NCC(N)=O)NC(=O)[C@H](CC(N)=O)NC(=O)[C@H](C(C)C)NC(=O)[C@H](Cc3ccccc3)NC2=O)cc1", "note": "(stereo partly specified) [listing 1 of 2 here]", "values": [{"measurement": "ED300", "setting": "Rattus norvegicus", "value": 0.025, "unit": "mg/kg"}]}, {"smiles": "CCOc1ccc(C[C@H]2NC(=O)CC3(CCC(C)CC3)SSC[C@@H](C(=O)N3CCC[C@H]3C(=O)N[C@@H](CCCNC(=N)N)C(N)=O)NC(=O)[C@H](CC(N)=O)NC(=O)[C@H](C(C)C)NC(=O)[C@H](Cc3ccccc3)NC2=O)cc1", "note": "(stereo in doubt; 3)", "values": [{"measurement": "Max Uosm", "setting": "Canis familiaris [1]", "value": 613, "unit": "mOsmol kg-1"}]}, {"smiles": "CCOc1ccc(C[C@H]2NC(=O)CC3(CCC(C)CC3)SSC[C@@H](C(=O)N3CCC[C@H]3C(=O)N[C@@H](CCCN=C(N)N)C(=O)NCC(N)=O)NC(=O)[C@H](CC(N)=O)NC(=O)[C@H](C(C)C)NC(=O)[C@H](Cc3ccccc3)NC2=O)cc1", "note": "(stereo partly specified) [listing 2 of 2 here]", "values": [{"measurement": "Max Uosm", "setting": "Canis familiaris [1]", "value": 85, "unit": "mOsmol kg-1"}, {"measurement": "Ki", "setting": "[2]", "value": 4.3, "unit": "nM"}]}, {"smiles": "CCOc1ccc(C[C@H]2NC(=O)CC3(CCCCC3)SSC[C@@H](C(=O)N3CCC[C@H]3C(=O)N[C@@H](CCCN=C(N)N)C(N)=O)NC(=O)[C@H](CC(N)=O)NC(=O)[C@H](C(C)C)NC(=O)[C@H](Cc3ccccc3)NC2=O)cc1", "note": "([dY](Et)FVNCPR-NH2; linker N-5 via X1)", "values": [{"measurement": "ED300", "setting": "Rattus norvegicus", "value": 0.015, "unit": "mg/kg"}]}, {"smiles": "CCOc1ccc(C[C@H]2NC(=O)CC3(CCC(C)CC3)SSC[C@@H](C(=O)N3CCC[C@H]3C(=O)N[C@@H](CCCN=C(N)N)C(N)=O)NC(=O)[C@H](CC(N)=O)NC(=O)[C@H](C(C)C)NC(=O)[C@H](Cc3ccccc3)NC2=O)cc1", "note": "(stereo in doubt; 3)", "values": [{"measurement": "ED300", "setting": "Rattus norvegicus", "value": 0.022, "unit": "mg/kg"}]}, {"smiles": "CCOc1ccc(C[C@H]2NC(=O)CC3(CCCCC3)SSC[C@@H](C(=O)N3CCC[C@H]3C(=O)N[C@@H](CCCN=C(N)N)C(=O)NCC(N)=O)NC(=O)[C@H](CC(N)=O)NC(=O)[C@H](C(C)C)NC(=O)[C@H](Cc3ccccc3)NC2=O)cc1", "note": "([dY](Et)FVNCPRG-NH2; linker N-5 via X1) [listing 1 of 2 here]", "values": [{"measurement": "Max Uosm", "setting": "Canis familiaris [1]", "value": 1216, "unit": "mOsmol kg-1"}, {"measurement": "Ki", "setting": "[2]", "value": 4.6, "unit": "nM"}]}, {"smiles": "CCOc1ccc(C[C@H]2NC(=O)CC3(CCC(C)CC3)SSC[C@@H](C(=O)N3CCC[C@H]3C(=O)N[C@@H](CCCN=C(N)N)C(N)=O)NC(=O)[C@H](CC(N)=O)NC(=O)[C@H](C(C)C)NC(=O)[C@H](Cc3ccccc3)NC2=O)cc1", "note": "(stereo in doubt; 2)", "values": [{"measurement": "ED300", "setting": "Rattus norvegicus", "value": 0.045, "unit": "mg/kg"}]}, {"smiles": "CCOc1ccc(C[C@H]2NC(=O)CC3(CCCCC3)SSC[C@@H](C(=O)N3CCC[C@H]3C(=O)N[C@@H](CCCN=C(N)N)C(=O)NCC(N)=O)NC(=O)[C@H](CC(N)=O)NC(=O)[C@H](C(C)C)NC(=O)[C@H](Cc3ccccc3)NC2=O)cc1", "note": "([dY](Et)FVNCPRG-NH2; linker N-5 via X1) [listing 2 of 2 here]", "values": [{"measurement": "ED300", "setting": "Rattus norvegicus", "value": 0.011, "unit": "mg/kg"}]}, {"smiles": "CCOc1ccc(C[C@H]2NC(=O)CC3(CCC(C)CC3)SSC[C@@H](C(=O)N3CCC[C@H]3C(=O)N[C@@H](CCCNC(=N)N)C(N)=O)NC(=O)[C@H](CC(N)=O)NC(=O)[C@H](C(C)C)NC(=O)[C@H](Cc3ccccc3)NC2=O)cc1", "note": "(stereo in doubt; 2)", "values": [{"measurement": "Max Uosm", "setting": "Canis familiaris [4]", "value": 91, "unit": "mOsmol kg-1"}]}]}
